This note sets out measurements from ChEMBL document CHEMBL1123619, “Isothiourea derivatives of 6-phenyl-2,3,5,6-tetrahydroimidazo[2,1-b]thiazole with broad-spectrum anthelmintic activity” (J Med Chem, 1987).

In series [1] the test system is Ovis aries. Description: Antihelmethic activity expressed as the percentage of worms eliminated in the feces in sheep large bowel at subcuteneous dose of 30 mg/kg against Trichuris ovis. Type of series: functional. The essentials:
(§1)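 Sheep given a single dose, oral or subcutaneous. Total daily feces collected for 4 days after treatment and examined for expelled worms. Necropsy at day 7 after dosing; lungs, liver and gastrointestinal tract removed and remaining worms identified. Activity calculated by comparing worms passed in feces with those remaining at autopsy. Single animals per test unless otherwise indicated.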

The subject of series [2] is Ovis aries. Description: Antihelmethic activity expressed as the percentage of worms eliminated in the feces in sheep small intestine at peroral dose of 30 mg/kg against Trichostrongylus axei. Type of series: functional. As to conditions: route oral. The method, boiled down: as §1
For series [3], the system named is Ovis aries. Description: Antihelmethic activity expressed as the percentage of worms eliminated in the feces in sheep abomasum at peroral dose of 30 mg/kg against Haemonchus contortus. Type of series: functional. Conditions: route oral. The essentials:
as §1

Series [4] concerns Ovis aries. Description: Antihelmethic activity expressed as the percentage of worms eliminated in the feces in sheep […] at subcuteneous dose of 30 mg/kg against Lungworm Dictyocaulus filaria. The series is classed as functional. The essentials:
as §1

The subject of series [5] is Ovis aries. Description: Toxic activity expressed as the percentage against liver fluke in the sheep at 300 mg/kg peroral administration of dose; no toxic symptoms observed. As to conditions: in vivo, po. Type of series: ADME, organism-based. More on the design: dose 300 mg/kg, route oral.
Series [6] concerns Ovis aries. Description: Toxic activity expressed as the percentage against liver fluke in the sheep at 15 mg/kg peroral administration of dose. The series is classed as ADME, organism-based. More on the design: dose 15 mg/kg, route oral. As to conditions: in vivo, po. The method, boiled down:
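Fasciola hepatica in sheep, controlled test; animals necropsied only when fecal egg count fell; postmortem fluke burdens compared with untreated control sheep (10 controls).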

For series [7], the system named is Ovis aries. Description: Antihelmethic activity expressed as the percentage of worms eliminated in the feces in sheep small intestine at subcuteneous dose of 30 mg/kg against Trichostrongylus axei. The series is classed as functional. The essentials: as §1
For series [8], the system named is Mus musculus. Description: Nematocidal against Nematospiroides dubius in mouse was determined at 50 mg/kg peroral dose of compound. Conditions: route oral. The series is classed as functional. The method, boiled down:
(§2)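 Seven-week-old female LACA mice infected orally with 100 N. dubius L3 larvae; single gavage dose given at day 10 of infection, groups of four mice; necropsy 4 days later; percent activity from worm burdens of treated versus untreated groups.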

The subject of series [9] is Ovis aries. Description: Antihelmethic activity expressed as the percentage of worms eliminated in the feces in sheep large bowel at subcuteneous dose of 30 mg/kg against chabertia ovina. Type of series: functional. The essentials: as §1
The test system of series [10] is Ovis aries. Description: Antihelmethic activity expressed as the percentage of worms eliminated in the feces in sheep small intestine at subcuteneous dose of 30 mg/kg against Bunostomum trigonocephalum. The series is classed as functional. The method, boiled down:
as §1

For series [11], the system named is Ovis aries. Description: Anthelmintic activity against adult liver fluke (Fasciola hepatica) in sheep, after peroral administration of 15 mg/kg was determined. Conditions: route oral. Type of series: functional. The method, boiled down:
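Sheep dosed with a single oral dose. Fecal fluke egg output monitored after treatment. Animals necropsied only if the fecal egg count fell. Postmortem Fasciola hepatica burdens compared with untreated control sheep (mean of 10 controls). Single animals per test unless otherwise indicated, with group size given in parentheses. I denotes no effect on fecal fluke egg output.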

The next series concerns Canis familiaris. Description: Antihelmethic activity expressed as the percentage of worms eliminated in the feces in dog toxascaris at peroral dose of 30 mg/kg; worms voided and toxascaris egg count reduced to zero for the duration of the test. More on the design: dose 30 mg/kg. Type of series: functional, organism-based. Conditions: Canis lupus familiaris.
Series [12] relates to Mus musculus. Description: Nematocidal against Nematospiroides dubius in mouse was determined at 100 mg/kg peroral dose of compound. The series is classed as functional. Conditions: route oral. The method, boiled down:
as §2

The test system of series [13] is Ovis aries. Description: Antihelmethic activity expressed as the percentage of worms eliminated in the feces in sheep small intestine at subcuteneous dose of 30 mg/kg against Cooperia curticei. Type of series: functional. The method, boiled down: as §1
For series [14], the system named is Ovis aries. Description: Antihelmethic activity expressed as the percentage of worms eliminated in the feces in sheep small intestine at peroral dose of 30 mg/kg against Strongyloides papillosus. The series is classed as functional. As to conditions: route oral. The method, boiled down:
as §1

For `CS/C(=N\c1cccc(C2CN3CCSC3=N2)c1)Nc1ccc(C#N)cc1` (stereo not given), the Activity is reported as 100% with Ovis aries [1]; 100% with Ovis aries [2]; 100% with Ovis aries [3]; 100% in the series with Ovis aries [4]; “no toxic symptoms” in the series with Ovis aries [5]; 83% in the series on Ovis aries [6]. In addition, the Activity in the series on Ovis aries [7] was 100%; in the series on Mus musculus [8] it was 99; in the series with Ovis aries [9] it was 96%; with Ovis aries [10], 100%; in the series with Ovis aries [11], 83%; with Canis familiaris it was “no toxic symptoms”. Moreover, the figures for the Activity in the series on Mus musculus [12], in the series with Ovis aries [13] and in the series with Ovis aries [14] were 100, 91% and 100%, respectively.
